Screening data (PubChem BioAssay)
The list is not random: actives were taken first. Their share in the collection is about 2%.
CDK5 p35 inh – inhibitors of human CDK5/p35 kinase; actives 0.01% (n = 330,000); inhibition, % at 10 µM; Recombinant CDK5/p35, ADP-Glo luminescence, 60 min;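 active = highest replicate inhibition of at least 50% and at least 75% of replicates reaching 50%; inconclusive = only one of the two criteria met; inactive = both criteria failed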
CAL PDZ FP-1 – CAL PDZ (human) peptide binding inhibition | Q9HD26 | actives 0.92% (n = 300,000) | inhibition, % at 24.9 µM | purified CAL PDZ, TMR-peptide fluorescence polarization, 1 h;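 active = mean inhibition of at least 30% with at least half of replicates also reaching 30%; inconclusive = no clear call, values can overlap the other calls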
CAL PDZ FP-2 – blocks peptide binding to human CAL PDZ domain. purified CAL PDZ, TMR-peptide fluorescence polarization, 1 h. inhibition, % at 20 µM. actives 0.02% (n = 330,000). AID 504414;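 active = highest replicate inhibition of at least 40%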
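Control set: unlabelled peptide and DMSO controls / Material: purified CerCALP PDZ construct / Timing: 1 h incubation at room temperature before polarization reading / Doses: 20 µM, one dose / Detection: fluorescence polarization (mP)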
S100A4 inh HTS – inhibitors of human S100A4 binding to myosin IIA peptide | AID 652163 | S100A4/TAMRA-MyoIIA peptide fluorescence polarization | inhibition, % at 10.7 µM | P26447 | actives 0.14% (n = 360,000);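 active = mean inhibition of at least 70% across replicates, with every replicate also reaching that level; inconclusive = mean inhibition reaches 70% but some replicates fall short; inactive = mean inhibition below 70%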
Target sequence (P26447 whole entry, looked up): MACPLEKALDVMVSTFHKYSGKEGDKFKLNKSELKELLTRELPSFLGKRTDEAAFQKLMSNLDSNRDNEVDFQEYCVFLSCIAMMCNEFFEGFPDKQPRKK
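Assay system: human S100A4 monomer with TAMRA-labelled myosin IIA peptide / Buffer or medium: Calcium-containing HEPES buffer, pH 7.2 / Reagent: TAMRA-labelled myosin IIA heavy-chain peptide probe, 5 nM / Compound: one dose per compound / Timing: polarization read 5 min after assay mix addition, stable 5–60 min / Benchmarks: neutral control DMSO, positive control TFP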
dFosB activator – mouse delta FosB homodimer activation; P13346; actives 0.99% (n = 340,000); activation, % at 25 µM; purified delta FosB, TAMRA-CDK5 oligo fluorescence polarization; percent of positive-control signal above neutral wells;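 active = mean activation above about 17%, with every replicate also reaching it, limit read from the data, passing the limit was not always enough; inconclusive = only one of the two conditions met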
Target sequence (P13346 whole entry, looked up): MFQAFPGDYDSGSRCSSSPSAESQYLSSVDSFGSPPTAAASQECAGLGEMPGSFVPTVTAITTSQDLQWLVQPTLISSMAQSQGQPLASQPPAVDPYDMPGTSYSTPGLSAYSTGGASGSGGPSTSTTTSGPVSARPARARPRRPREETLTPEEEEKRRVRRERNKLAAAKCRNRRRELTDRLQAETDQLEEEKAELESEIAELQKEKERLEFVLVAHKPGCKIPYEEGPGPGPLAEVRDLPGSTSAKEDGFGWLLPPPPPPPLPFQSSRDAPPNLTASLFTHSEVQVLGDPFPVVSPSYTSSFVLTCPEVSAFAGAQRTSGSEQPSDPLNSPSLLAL
Statin myotox sup – suppression of simvastatin myotoxicity | actives 0.78% (n = 330,000) | AID 602340 | rescue of ATP level, % at 7.49 µM | C2C12 myotubes + simvastatin, ATP luminescence, 48 h; scaled: DMSO 0, geranylgeraniol control 100;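 active = mean ATP rescue above about 67%, or every replicate alone reaching that limit, limit read from the data, passing the limit was not always enough; inconclusive = no clear call, values can overlap the other calls; inactive = mean under the limit and some replicate under it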;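 also: myotubes were challenged with 10 µM simvastatin during compound exposure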
Of the large screens only hits and unclear results are named; the others gave an inactive call.

CC(C)(C)S(=O)(=O)c1cnc(N2CCCCC2)nc1N	CAL PDZ FP-1 50 (no result: Statin myotox sup)
COc1cc(/C=C/C(=O)OCC(=O)Nc2cc(S(=O)(=O)N3CCOCC3)ccc2Cl)cc(OC)c1OC	Statin myotox sup 109
O=C(NCc1cccc(F)c1)C1CCC(=O)N(C2CCCC2)C1 (stereo not given)	CAL PDZ FP-1 84.1
NC(=O)c1ncn([C@@H]2O[C@H](CNC(=O)[C@@H](N)Cc3cccnc3)[C@@H](O)[C@H]2O)n1	none
NC(=O)c1ccc(NC(=O)Cn2c(=O)n(-c3ccccc3)c(=O)c3oc4ccccc4c32)cc1	none (no result: Statin myotox sup)
COCCOc1cc(-n2ccnc2SC)c(Cl)cc1Cl	Statin myotox sup 92 (no result: S100A4 inh HTS)
O=C(COc1ccc(-c2nnco2)cc1)N1CCN(S(=O)(=O)c2ccc3ccccc3c2)CC1	CAL PDZ FP-1 42, dFosB activator inconclusive (no result: S100A4 inh HTS)
O=C(NCc1ccncc1)C1CCC(=O)N(CCc2ccc(Cl)cc2)C1 (stereo not given)	none
C[C@H]1CN([C@@H](C)CO)C(=O)c2cccc(N(C)C)c2O[C@@H]1CN(C)Cc1ccc(Cl)c(Cl)c1	Statin myotox sup 95 (no result: CDK5 p35 inh, CAL PDZ FP-1, CAL PDZ FP-2, dFosB activator)
CC(=O)Nc1ccc(OCC(O)CN2CCCCC2C)cc1 (stereo not given)	none (no result: S100A4 inh HTS, Statin myotox sup)
Cc1ccc(NC(=O)COC(=O)Cc2csc(-c3cccc(F)c3)n2)cc1C	none (no result: S100A4 inh HTS)
Cc1cccc(OCc2nnc(SCC(=O)N3CCN(c4ccccc4)CC3)o2)c1C	none (no result: S100A4 inh HTS)
CC(=O)C[C@H](O)CC(=O)[C@H]1OC(=O)CCCCC/C=C/Cc2ccccc21	none
CC(C)N1C(=O)CCC1C(=O)N1CCC(Cc2ccccc2)CC1 (stereo not given)	Statin myotox sup 132 (no result: CAL PDZ FP-1)
O=C(Nc1ccc(Cl)cc1)N1CCc2ccccc2C1	CAL PDZ FP-1 43
O=C(NCc1cccc(Cl)c1)C1CCC(=O)N(CCCN2CCCC2=O)C1 (stereo not given)	CAL PDZ FP-1 70.0 (no result: Statin myotox sup)
CN(C)CCSc1nc(O)c(-c2ccccc2)c(=O)n1-c1ccccc1	none
COc1c2c(nc3occc13)C(CC=C(C)C)(OC)C(OC(C)=O)CC2 (stereo not given)	none (no result: S100A4 inh HTS)
O=C(Nc1ccccc1N1CCOCC1)c1cc(-c2ccncc2)nc2ccccc12	none
O=C(Nc1nc2ccccc2[nH]1)c1ccc([N+](=O)[O-])cc1	none (no result: Statin myotox sup)
O=C1c2ccccc2S(=O)(=O)N1CC(O)COc1ccc(Cl)cc1 (stereo not given)	none (no result: S100A4 inh HTS)
Cc1c(NC(=S)N/N=C/c2cc([N+](=O)[O-])ccc2O)c(=O)n(-c2ccccc2)n1C	none
CCOc1ccc(Nc2nc(N)c([N+](=O)[O-])c(N3CCN(C)CC3)n2)cc1	none
Cc1ccc(N2/C(=N/c3nc(C)cc(C)n3)NC(=O)CC2C(=O)O)cc1 (stereo not given)	none (no result: S100A4 inh HTS)
CCCc1c(C(=O)N/N=C(\C)c2ccccc2O)nnn1-c1nonc1N	none (no result: CDK5 p35 inh, CAL PDZ FP-1, CAL PDZ FP-2, dFosB activator)
CCOc1cccc(-c2c(C(=O)N/N=C/c3sccc3C)nnn2-c2nonc2N)c1	none
CCOC(=O)N1CCC(NC(=O)c2cc(C)c3c(C)nn(-c4ccccc4)c3n2)CC1	Statin myotox sup 117.5 (no result: S100A4 inh HTS)
COc1cccc(CNC(=O)CCC2CCCN(C(=O)C3=CC(=O)CC(C)(C)O3)C2)c1 (stereo not given)	Statin myotox sup 79
O=C(/C(N=Nc1cccc(C(F)(F)F)c1)=C(/O)c1cccs1)C(F)(F)F	CAL PDZ FP-1 68 (no result: Statin myotox sup)
CC(=O)N1[C@H](CO)[C@@H](c2ccccc2)C12CN(C(=O)Cc1ccccc1)C2	none (no result: CDK5 p35 inh, CAL PDZ FP-1, CAL PDZ FP-2, dFosB activator, Statin myotox sup)
COC(=O)c1ccc(NC(=O)CSc2n[nH]c(-c3ccncc3)n2)cc1	Statin myotox sup 77 (no result: S100A4 inh HTS)
COc1cc(/C=N/NC(N)=S)cc(Br)c1OCc1ccccc1F	CAL PDZ FP-1 124 (no result: S100A4 inh HTS, Statin myotox sup)
CCc1c(C)sc(NC(=O)c2ccco2)c1C(=O)N1CCOCC1	none (no result: CAL PDZ FP-1, S100A4 inh HTS)
Cc1noc(C)c1S(=O)(=O)N(CC(=O)NCc1ccc(F)cc1)c1ccc(C(C)C)cc1	CAL PDZ FP-1 44
N#C/C(C(=O)N1CCCCC1)=C1/N=C(N)c2ccccc21	none (no result: Statin myotox sup)
C[C@@H]1CN([C@@H](C)CO)C(=O)Cc2cc(NC(=O)Cc3ccccc3)ccc2O[C@@H]1CN(C)Cc1ccc(C(=O)O)cc1	none (no result: CDK5 p35 inh, CAL PDZ FP-1, CAL PDZ FP-2, dFosB activator)
COc1ccc(/C=C2\SC(=O)N(CC(=O)Nc3cccc(C)c3)C2=O)cc1O	dFosB activator 19
CC1(C)CC(=O)C2=C(C1)OC(N)=C(C#N)C2c1ccccc1OC(=O)N1CCOCC1 (stereo not given)	none (no result: S100A4 inh HTS)
COc1ccc(-c2[nH]ncc2CNC(C)CCn2cccn2)cc1F (stereo not given)	CAL PDZ FP-1 51
COc1cc(/C=C2\SC(=O)N(CC(=O)Nc3cccc(C)c3)C2=O)ccc1OC(C)C(=O)O (stereo not given)	none (no result: CAL PDZ FP-1)
CCOC(=O)C1=C(C)C/C(=N\NC(=O)c2ccccc2O)CC1	CAL PDZ FP-1 86 (no result: Statin myotox sup)
CCOc1cc(C2Nc3cccc4cccc(c34)N2)ccc1O	dFosB activator 32 (no result: S100A4 inh HTS, Statin myotox sup)
O=C(COC(=O)c1cccc(Cl)c1Cl)NC1CCCC1	none
C[C@H]1CN([C@@H](C)CO)C(=O)Cc2cc(NC(=O)Cc3cn(C)c4ccccc34)ccc2O[C@@H]1CN(C)Cc1ccc(Cl)c(Cl)c1	Statin myotox sup 142 (no result: CDK5 p35 inh, CAL PDZ FP-1, CAL PDZ FP-2, dFosB activator)
COc1ccc(Cl)cc1NC(=O)C(C)Sc1nncn1C (stereo not given)	Statin myotox sup 131 (no result: S100A4 inh HTS)
O=c1cc(Cl)nc2ccccn12	CAL PDZ FP-1 38
COc1ccc(C(CNC(=O)COc2ccccc2C#N)N2CCOCC2)cc1 (stereo not given)	none (no result: S100A4 inh HTS)
C=CCn1c(=NC(=O)C2COc3ccccc3O2)sc2cccc(OC)c21 (stereo not given)	none (no result: Statin myotox sup)
CCOc1ccc(-c2c(C(=O)N/N=C/c3ccc(C)cc3)nnn2-c2nonc2N)cc1	dFosB activator 34
O=C(C[N+]1(CC#Cc2ccccc2)CCOCC1)c1ccccc1	CAL PDZ FP-1 49 (no result: Statin myotox sup)
COCn1c(-c2ccc(OC)cc2)nc2ccccc21	CAL PDZ FP-1 107 (no result: CAL PDZ FP-2, S100A4 inh HTS)
Cc1ccc(CNc2nc(-c3cccs3)nc3ccccc23)cc1	dFosB activator inconclusive (no result: Statin myotox sup)
CC1=C(C(=O)NCc2ccccc2)C(c2cccs2)NC(=S)N1 (stereo not given)	Statin myotox sup 98
O=C1NC[C@H](Cc2ccccc2)N(CC2CCN(CCc3ccccc3)CC2)C1=O	none
CC(=O)N1C=CN(C(C)=O)C(c2cn(C)c3ccccc23)C1c1cn(C)c2ccccc12 (stereo not given)	Statin myotox sup 115 (no result: S100A4 inh HTS)
CC1(C)CC(=O)C(C=NCCN2CCN(C(=S)NC3CCCCC3)CC2)=C(O)C1	none (no result: S100A4 inh HTS)
CC(=O)Nc1ccc(S(=O)(=O)NNC(=O)c2cc3c4ccccc4n(C)c3s2)cc1	Statin myotox sup 193 (no result: S100A4 inh HTS)
CCC(=O)Nc1cccc(C2=NOC3(C2)C[C@H](C(N)=O)N(C(=O)CC#N)C3)c1 (stereo not given in full)	none
COc1ccc(S(=O)(=O)N2CCN(C(=O)c3cc(-c4ccccc4OC)n[nH]3)CC2)cc1	none (no result: CAL PDZ FP-1)
CNC(=O)c1ccsc1NC(=O)c1ccc(S(=O)(=O)N2CCCc3ccccc32)cc1	Statin myotox sup 76 (no result: CAL PDZ FP-1)
